# DSG3 Ab inh – blocks pemphigus antibody binding to human desmoglein-3. P32926. DSG3-coupled beads, scFv-anti-DSG3-GFP binding, flow cytometry; active compounds read low. binding (percent of control), % at 10 µM. 310,000 compounds, 0.48% hits. AID 588358;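 active = binding more than 3 SD below its plate's average and above zero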;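 also: hits lower antibody fragment binding to DSG3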
# Apaf-1 inh – blocks human Apaf-1 apoptosome activity; O14727; reconstituted apoptosome caspase-3 activity, DEVD-Rh110 fluorescence; inhibition, % at 20 µM; 330,000 compounds, 0.71% hits; AID 489030; active = inhibition of at least 40% at 20 µM;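 also: plate controls were DMSO wells for no effect and DEVD-CHO caspase inhibitor wells for full effect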
#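 System: Apoptosome proteins | Medium: Hepes pH 7.5 with detergent and BSA | Also added: Cytochrome c trigger plus (Z-DEVD)2-Rh110 caspase-3 substrate | Incubation: 30 min compound preincubation, 50 min activation, room temperature | Detection: Rhodamine 110 fluorescence at Ex 480/Em 540 nm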
# MEKK2wt PB1 HTS – raises or lowers MEK5 binding to wildtype human MEKK2 PB1 domain; AID 1531; binding response (% of control), % at 10 µM; 290,000 compounds, 1.1% hits; bead flow cytometry, Alexa488-MEK5 binding to MEKK2 WT; actives lie on both sides; Q9Y2U5; in the data active = binding response below about 67% or above about 130%
# MEKK2mut PB1 HTS – signal of MEK5 binding to mutant human MEKK2 PB1 domain; percent response, % at 10 µM; bead flow cytometry, Alexa488-MEK5 binding to MEKK2 mutant; 290,000 compounds, 0.35% hits; in the data active = percent response above about 24%, passing the limit was not always enough
# UBC13 polyUb – human UBC13 polyubiquitination inhibition. P61088. UBC13 polyubiquitin chain formation, TR-FRET. inhibition, % at 20 µM. 330,000 compounds, 0.47% hits. AID 485273; in the data active = inhibition above about 45%, passing the limit was not always enough
# MEKK3 PB1 HTS – MEKK3-MEK5 PB1 interaction, increase or decrease | Q99759 | bead-based flow cytometry, Alexa488-MEK5 binding to MEKK3; actives lie on both sides; 0 = blocked by unlabeled MEK5, 100 = vehicle | binding response (% of control), % at 10 µM | 290,000 compounds, 1.4% hits | AID 1529;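 active = binding response more than 3 SD above or below the average of its plate-row segment, actives on both sides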;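 also: Alexa488 bead fluorescence after subtracting the streptavidin-only scavenger bead signal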
# Numbers without * were called inactive; ? = inconclusive; / = no result shown; [ ] = remark or other dose. Only some compounds are listed: those with a hit (about 3.2% of all), similar ones and a draw of the others.
SMILES,DSG3 Ab inh,Apaf-1 inh,MEKK2wt PB1 HTS,MEKK2mut PB1 HTS,UBC13 polyUb,MEKK3 PB1 HTS
NC(=O)c1nsc(C(=O)N(c2ccccc2)C(C(=O)NCC2CCCO2)c2ccc(F)cc2)c1N (stereo not drawn),120.6,7.4,102.0,5.0,21.8,102.0
O=C(N/N=C/C(Cl)=C\c1ccccc1)c1ccco1,88.5*,-8.1,96.0,-2.0,-2.9,96.0
CCOC(=O)CCCN1CC(O)=C(c2nc(-c3ccc(Cl)cc3)cs2)C1=N,95.7*,-0.9,93.0,-9.0,-16.0,96.0
O=C(Oc1cccc(C(=S)N2CCOCC2)c1)c1ccccc1,-24.4*,5.2,101.0,2.0,-2.8,100.0
COCCn1c(=NC(=O)CCS(=O)(=O)c2ccccc2)sc2cc(C(=O)OC)ccc21,-9.8*,-8.0,109.0,7.0,4.1,105.0
O=C(NC1CC1)c1cc(-c2ccco2)nc2ccccc12,71.7*,/,98.0,-2.0,/,103.0
O=C(Nc1ccc(Cl)cc1)NC1CCCC1Cc1ccco1 (stereo not drawn),124.2,6.7,116.0,5.0,-2.0,109.0
CCCc1cc(=O)oc2cc(OCC(=O)N(C)C)c(Cl)cc12,2.6*,-3.0,103.0,2.0,0.1,102.0
Fc1ccc(-c2n[nH]c(=S)n2-c2ccc3c(c2)OCCO3)cc1,100.8,-5.2,99.0,-11.0,7.2,104.0
O=C(c1ccc2c(c1)OCO2)[C@@H]1[C@@H]2C(=O)N(C3CCCCC3)C(=O)[C@@H]2C2c3ccccc3C=CN21 (stereo partly drawn),105.1,/,100.0,6.0,/,104.0
COc1cc(NCCCCCCCN)c2ncccc2c1,102.5,94.7*,101.0,2.0,-39.7,60.0
S=c1[nH]cnc2scc(-c3ccc(Cl)cc3)c12,114.0,9.0,96.0,-1.0,12.3,99.0
CCN=C1S/C(=C\c2cn(CC)c3ccccc23)C(=O)N1CC,96.2,6.0,100.0,-2.0,-2.8,93.0
COc1cc(C2=NOC(C(=O)Nc3ccc(C(C)=O)cc3)C2)cc(OC)c1OC (stereo not drawn),79.1*,4.6,90.0,-2.0,-3.6,82.0
CCOc1ccccc1NC(=O)Cn1c(=O)n(-c2ccccc2)c(=O)c2oc3ccccc3c21,94.5,0.5,5.0*,10.0,-7.5,96.0
CC(C)[C@H](CO)Nc1nc(Nc2ccc(Cl)c(C(=O)O)c2)c2ncn(C(C)C)c2n1,101.8,43.7*,99.0,-6.0,2.8,101.0
Cc1ccc2nc(NC(=O)CSc3nnc(C)c(=O)n3N)sc2c1,111.1,-1.7,105.0,-1.0,7.0,108.0
CCc1ccc([C@@H]2C[C@H]3[C@@H](CN2S(=O)(=O)c2ccc(C)cc2)C(=O)C[C@@H](c2cccc(Cl)c2)N3S(=O)(=O)c2ccc(C)cc2)cc1,97.9,/,/,/,/,/
O=c1[nH]c(/C=C\c2ccccc2F)nc(O)c1[N+](=O)[O-],93.0,13.4,98.0,2.0,-17.9,99.0
CN(CCO)C(=O)c1c(NC(=O)c2ccccc2)sc2c1CCCC2,98.6,-362.3,101.0,0.0,3.6,105.0
CCN(CC)c1nc2c(c(=O)[nH]c(=O)n2C)n1CCCc1ccccc1,118.9,5.1,110.0,5.0,1.9,113.0
N#CCCN(C(=O)COC(=O)C12CC3CC(CC(O)(C3)C1)C2)c1ccc(F)cc1,?,43.3*,/,/,14.4,/
CC(C)(C)c1cc(CCC(=O)N2CCC2)cc(C(C)(C)C)c1O,113.9,8.1,118.0,25.0*,6.2,105.0
Cc1cc2c3c([nH]c2cc1S(=O)(=O)NCCCOC(C)C)CC(C)(C)CC3=O,94.6,2.4,105.0,5.0,7.0,102.0
Cc1ccc(N=Cc2cccc(O)c2O)c(C)c1,/,93.3*,99.0,-6.0,-5.5,103.0
SMILES,DSG3 Ab inh,Apaf-1 inh,MEKK2wt PB1 HTS,MEKK2mut PB1 HTS,UBC13 polyUb,MEKK3 PB1 HTS
COc1ccc(CCN(C)CC(O)COc2c(C)ccc(C)c2C)cc1OC (stereo not drawn),92.5,12.2,109.0,3.0,4.1,104.0
CN(C)CCCNS(=O)(=O)c1cc(Cl)ccc1Cl,101.0,-5.0,100.0,2.0,-0.7,96.0
N#Cc1c(NC(=O)c2cnccn2)sc2c1CCCC2,98.6,6.1,86.0,-3.0,-9.0,88.0
O=C(O)CCCN1C(=O)/C(=C\c2ccc(-c3nc4ccccc4s3)o2)SC1=S,73.5*,-80.6,41.0*[inhibitor],-20.0,-102.4,68.0
Cc1ccc2c(C)c(C(=O)N3CCN(C4CCS(=O)(=O)C4)CC3)oc2c1C (stereo not drawn),/,-2.2,101.0,3.0,-6.6,99.0
C=CCc1cccc(/C=N/NC(=O)CNc2ccccc2OC)c1O,96.3,24.2,99.0,-2.0,-2.4,101.0
COCC(=O)OCC(=O)Nc1cc([N+](=O)[O-])ccc1Cl,96.4,/,89.0,-10.0,/,95.0
CC(C)N1CCN(C(=O)c2ccc(NC(=O)c3ccc(Br)o3)cc2)CC1,67.9*,-6.6,/,/,-0.6,/
CCOC(=O)Cc1csc(N/C(=N/S(=O)(=O)c2ccc(Cl)cc2)c2ccccc2)n1,101.6,63.2*,96.0,-2.0,-4.6,99.0
C#CCOCCOCCOCCNc1nc(N2CCN(C(=O)C(Cc3cc4ccccc4[nH]3)n3cc(C(N)Cc4ccc(O)cc4)nn3)CC2)nc(N2CCN(C(=O)C(Cc3cc4ccccc4[nH]3)n3cc(C(N)Cc4ccc(O)cc4)nn3)CC2)n1 (stereo not drawn),/,/,298.0*,179.0*,/,98.0
Cc1ccc2oc(Nc3nc(-c4ccccc4)cc(=O)[nH]3)nc2c1,/,-6.3,97.0,-4.0,5.1,104.0
O=S(=O)(c1ccccc1)N1CCN(CC(O)COc2ccc3c(c2)CCC3)CC1 (stereo not drawn),78.7*,2.0,104.0,4.0,3.8,104.0
CCN(CC)S(=O)(=O)c1ccc(C(O)=C(C#N)c2nc3ccccc3n2C)cc1,90.3,/,/,/,/,/
Cc1ccc(C)c(N2CCN(C(=O)CCCn3c(=S)[nH]c4cc5c(cc4c3=O)OCO5)CC2)c1,77.8*,23.2,88.0,-3.0,11.6,101.0
O=C(N/N=C/c1ccc(F)cc1)c1cc(-c2ccco2)nc2ccccc12,27.8*,30.7,/,/,26.5,/
CCOC(=O)c1ccccc1N/C=C/C(=O)c1ccccc1,35.9*,14.4,99.0,3.0,4.9,100.0
O=C(Oc1ccccc1)N1CCCC1,103.9,-1.5,102.0,0.0,2.0,99.0
Cc1ccc(C(=O)CNc2ccc(C)c(Cl)c2)cc1,-6.7*,15.7,97.0,1.0,-13.5,100.0
CCN(CC(=O)Nc1c(F)cccc1F)C(=O)c1cnccn1,110.4,-2.9,/,/,-1.8,/

# Source: PubChem
